Format in all cases: functional
Test [1] has as its system Candida albicans. Kind of test: Antifungal activity against Candida albicans ATCC 24433 after 48 hrs by broth microdilution method. The essentials: (§1)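 Broth microdilution run per CLSI M27-A2 in RPMI 1640 buffered to pH 7.0 with MOPS. Fluconazole and amphotericin B served as reference drugs. Endpoints were read after 48 h, visually or by spectrophotometer where needed. MIC was taken as the concentration giving 50% inhibition relative to the positive control.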

For another test, the system named is Aspergillus niger. Kind of test: Antifungal activity against Aspergillus niger ATCC 16404 after 48 hrs by broth microdilution method.
Test [2] concerns Candida albicans. Kind of test: Antifungal activity against Candida albicans ATCC 2091 after 48 hrs by broth microdilution method. The settings on record: ATCC 2091, 48 h. The essentials:
as §1

In test [3] the test system is Candida albicans. The experiment in a line: Antifungal activity against Candida albicans ATCC 90028 after 48 hrs by broth microdilution method. The settings on record: ATCC 90028, 48 h. The method in brief:
as §1

The subject of a further test is Nakaseomyces glabratus. The experiment in a line: Antifungal activity against Candida glabrata ATCC 90030 after 48 hrs by broth microdilution method. The settings on record: ATCC 90030, 48 h. The method in brief: as §1
On the technique in general: In broth dilution the organism is exposed to a series of concentrations in liquid medium.

The subject of another test is Pichia kudriavzevii. Kind of test: Antifungal activity against Candida krusei ATCC 6258 after 48 hrs by broth microdilution method. The settings on record: ATCC 6258, 48 h. The method in brief:
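Broth microdilution MIC per CLSI M27-A2 in RPMI 1640 buffered to pH 7.0 with MOPS. End points were read at 48 h, visually or by spectrophotometer where needed. For fluconazole and the synthetic compounds, MIC was the concentration giving 50% inhibition relative to the positive control. Fluconazole and amphotericin B served as positive controls.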

The subject of a further test is Candida tropicalis. The experiment in a line: Antifungal activity against Candida tropicalis ATCC 750 after 48 hrs by broth microdilution method. The settings on record: ATCC 750, 48 h. The method in brief: as §1
The subject of a further test is Fusarium proliferatum. The experiment in a line: Antifungal activity against Fusarium proliferatum ATCC 10052 after 48 hrs by broth microdilution method.
For test [4], the system named is Candida albicans. Kind of test: Antifungal activity against Candida albicans ATCC 10231 after 48 hrs by broth microdilution method. The settings on record: ATCC 10231, 48 h. The method in brief: as §1

In brackets after ≈: the same amount, converted by molar mass. Activity calls are given as the source filed them. The rule behind the calls is not given here.

As a reminder, the MIC is the lowest concentration that inhibits growth of the organism. Consider `OC(Cn1cncn1)(Cn1cncn1)c1ccc(F)cc1F` [FLUCONAZOLE], for which the MIC with Candida albicans [1] (ATCC 24433, 48 h) turned out to be 0.25 µg/mL (≈ 0.816 µM); in the test on Aspergillus niger (ATCC 16404, 48 h) it was 128 µg/mL (≈ 418 µM); with Candida albicans [2], 0.5 µg/mL (≈ 1.63 µM); against Candida albicans [3] it was 0.5 µg/mL (≈ 1.63 µM); in the test with Nakaseomyces glabratus, 4 µg/mL (≈ 13.1 µM); against Pichia kudriavzevii it was 64 µg/mL (≈ 209 µM). In addition, the MIC in the test with Candida tropicalis is 2 µg/mL (≈ 6.53 µM); in the test with Fusarium proliferatum (ATCC 10052, 48 h), over 128 µg/mL; in the test with Candida albicans [4], 1 µg/mL (≈ 3.27 µM).

In the test on Candida albicans [1] (ATCC 24433, 48 h), `Cc1ccc2c(c1)SCC(=O)N2CC(O)(Cn1cncn1)c1ccc(F)cc1F` (stereo not drawn) had an MIC of 2 µg/mL (≈ 4.8 µM). Further, the MIC result in the test with Aspergillus niger and with Fusarium proliferatum was “inactive” each time.

On to `O=C1COc2ccccc2N1CC(O)(Cn1cncn1)c1ccc(F)cc1F` (stereo not drawn), for which the MIC was 0.5 µg/mL (≈ 1.29 µM) against Candida albicans [1] (ATCC 24433, 48 h); 0.25 µg/mL (≈ 0.647 µM) against Candida albicans [2]; 0.12 µg/mL (≈ 0.311 µM) in the test on Candida albicans [3]; 0.25 µg/mL (≈ 0.647 µM) with Nakaseomyces glabratus; 16 µg/mL (≈ 41.4 µM) against Pichia kudriavzevii; 2 µg/mL (≈ 5.18 µM) with Candida tropicalis. In addition, the MIC against Candida albicans [4] was 0.5 µg/mL (≈ 1.29 µM). Moreover, the MIC result in the test with Aspergillus niger and in the test with Fusarium proliferatum was “inactive” throughout.

As for `O=C1CSc2ccccc2N1CC(O)(Cn1cncn1)c1ccc(F)cc1F` (stereo not drawn), the MIC against Candida albicans [1] (ATCC 24433, 48 h) turned out to be 0.03 µg/mL (≈ 0.0745 µM); against Candida albicans [2] it was 0.12 µg/mL (≈ 0.298 µM); in the test with Candida albicans [3], 0.03 µg/mL (≈ 0.0745 µM); against Nakaseomyces glabratus, 0.06 µg/mL (≈ 0.149 µM); in the test on Pichia kudriavzevii it was 4 µg/mL (≈ 9.94 µM); in the test with Candida tropicalis, 0.5 µg/mL (≈ 1.24 µM). In addition, the MIC with Candida albicans [4] was 0.12 µg/mL (≈ 0.298 µM). In addition, the MIC result with Aspergillus niger and in the test on Fusarium proliferatum was “inactive” throughout.

With `COc1ccc2c(c1)SCC(=O)N2CC(O)(Cn1cncn1)c1ccc(F)cc1F` (stereo not drawn), inhibition of growth in the test with Candida albicans [1] (ATCC 24433, 48 h) (MIC) required 4 µg/mL (≈ 9.25 µM). Besides, the MIC entry in the test with Aspergillus niger and in the test on Fusarium proliferatum was “inactive” in each case.

Compound `O=C1COc2ccc(Cl)cc2N1CC(O)(Cn1cncn1)c1ccc(F)cc1F` (stereo not drawn) yielded an MIC against Candida albicans [1] (ATCC 24433, 48 h) of 8 µg/mL (≈ 19 µM). Also, the MIC entry in the test with Aspergillus niger and in the test on Fusarium proliferatum was “inactive” throughout.

`O=C1COc2ccc(Cl)cc2N1CC(O)(Cn1cncn1)c1ccc(F)cc1` (stereo not drawn) had an MIC in the test with Candida albicans [1] (ATCC 24433, 48 h) of 16 µg/mL (≈ 39.7 µM). For the same compound, the MIC entry with Aspergillus niger and with Fusarium proliferatum was “inactive” each time.

Regarding `CC(=O)c1ccc2c(c1)N(CC(O)(Cn1cncn1)c1ccc(Br)cc1)C(=O)CO2` (stereo not drawn), the lowest concentration to inhibit growth in the test with Candida albicans [1] (ATCC 24433, 48 h) (MIC) was 32 µg/mL (≈ 67.9 µM). The MIC result with Aspergillus niger and in the test on Fusarium proliferatum was “inactive” each time.

As for `O=C1COc2ccc(Br)cc2N1CC(O)(Cn1cncn1)c1ccc(F)cc1F` (stereo not drawn), the MIC against Candida albicans [1] (ATCC 24433, 48 h) amounted to 16 µg/mL (≈ 34.4 µM). Further, the MIC entry in the test with Aspergillus niger and in the test on Fusarium proliferatum was “inactive” throughout.

`C[C@@H]1[C@H](O)[C@@H](C)/C=C/C=C/C=C/C=C/C=C/C=C/C=C/[C@H](O[C@@H]2O[C@H](C)[C@@H](O)[C@H](N)[C@@H]2O)C[C@@H]2O[C@](O)(C[C@@H](O)C[C@@H](O)[C@H](O)CC[C@@H](O)C[C@@H](O)CC(=O)O[C@H]1C)C[C@H](O)[C@H]2C(=O)O` [AMPHOTERICIN B]: the MIC against Candida albicans [1] (ATCC 24433, 48 h) stood at 0.25 µg/mL (≈ 0.271 µM); against Aspergillus niger (ATCC 16404, 48 h), 1 µg/mL (≈ 1.08 µM); in the test on Candida albicans [2], 0.5 µg/mL (≈ 0.541 µM); in the test with Candida albicans [3], 0.5 µg/mL (≈ 0.541 µM); with Nakaseomyces glabratus, 0.25 µg/mL (≈ 0.271 µM); in the test on Pichia kudriavzevii, 0.5 µg/mL (≈ 0.541 µM). The MIC in the test on Candida tropicalis came out at 0.5 µg/mL (≈ 0.541 µM); against Fusarium proliferatum (ATCC 10052, 48 h), 2 µg/mL (≈ 2.16 µM); in the test on Candida albicans [4] it was 0.5 µg/mL (≈ 0.541 µM).

For `O=C1CSc2cc(Br)ccc2N1CC(O)(Cn1cncn1)c1ccc(F)cc1F` (stereo not drawn), the MIC with Candida albicans [1] (ATCC 24433, 48 h) was 1 µg/mL (≈ 2.08 µM). In addition, the MIC result with Aspergillus niger and in the test on Fusarium proliferatum was “inactive” in each case.

Take `COc1ccc2c(c1)SCC(=O)N2CC(O)(Cn1cncn1)c1ccc(F)cc1` (stereo not drawn): the MIC against Candida albicans [1] (ATCC 24433, 48 h) was determined as 8 µg/mL (≈ 19.3 µM). For the same compound, the MIC result in the test on Aspergillus niger and with Fusarium proliferatum was “inactive” each time.

In turn, `O=C1COc2ccc([N+](=O)[O-])cc2N1CC(O)(Cn1cncn1)c1ccc(F)cc1F` (stereo not drawn) gave an MIC in the test on Candida albicans [1] (ATCC 24433, 48 h) of 32 µg/mL (≈ 74.2 µM). Moreover, the MIC entry in the test on Aspergillus niger and with Fusarium proliferatum was “inactive” in each case.

As to `O=C1CSc2cc(Cl)ccc2N1CC(O)(Cn1cncn1)c1ccc(F)cc1` (stereo not drawn), inhibition of growth in the test on Candida albicans [1] (ATCC 24433, 48 h) (MIC) required 2 µg/mL (≈ 4.77 µM). Further, the MIC result with Aspergillus niger and in the test on Fusarium proliferatum was “inactive” each time.

In the case of `O=C1COc2ccc(Cl)cc2N1CC(O)(Cn1cncn1)c1ccc(Br)cc1` (stereo not drawn), in the test on Candida albicans [1] (ATCC 24433, 48 h), it took 4 µg/mL (≈ 8.63 µM) to inhibit growth (MIC). In addition, the MIC result in the test with Aspergillus niger and with Fusarium proliferatum was “inactive” throughout.

Regarding `CC(=O)c1ccc2c(c1)N(CC(O)(Cn1cncn1)c1ccc(F)cc1F)C(=O)CO2` (stereo not drawn), the MIC result in the test on Candida albicans [1], in the test with Aspergillus niger and with Fusarium proliferatum was “inactive” each time.

Turning to `COc1ccc2c(c1)SCC(=O)N2CC(O)(Cn1cncn1)c1ccc(Br)cc1` (stereo not drawn), 2 µg/mL (≈ 4.21 µM) was the least that counted as inhibitory against Candida albicans [1] (ATCC 24433, 48 h) (MIC). Also, the MIC entry in the test on Aspergillus niger and in the test with Fusarium proliferatum was “inactive” each time.

In the case of `O=C1CSc2cc(Cl)ccc2N1CC(O)(Cn1cncn1)c1ccc(F)cc1F` (stereo not drawn), it took 1 µg/mL (≈ 2.29 µM) to inhibit growth with Candida albicans [1] (ATCC 24433, 48 h) (MIC). Also, the MIC result in the test with Aspergillus niger and in the test with Fusarium proliferatum was “inactive” in each case.

These data come from ChEMBL document CHEMBL1153199, “Fluconazole analogues containing 2H-1,4-benzothiazin-3(4H)-one or 2H-1,4-benzoxazin-3(4H)-one moieties, a novel class of anti-Candida agents” (2010).
